≈ marks a conversion by molar mass, not a printed value. Calls of active or inactive are those of the source. The rule behind the calls is not given here.
Key:
[1] = test system: HeLa; assay: Cytotoxicity against human HeLa cells by MTS assay; assay type: cell-based
[2] = Selectivity index, ratio of CC50 for human HeLa cells to MIC for Bacillus anthracis; assay type: functional
Method in brief: (§1)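 Selectivity index is HeLa CC50 (MTS assay) divided by the bacterial MIC.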

[3] = Inhibition of Staphylococcus aureus ATCC 25923 replicative DnaB helicase-mediated ATP-dependent dissociation of Hel-5'FAM:Hel-3'BHQ by FRET assay
Method in brief: (§2)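 Unwinding was read by FRET as helicase-driven, ATP-dependent dissociation of annealed Hel-5′FAM and Hel-3′BHQ oligonucleotides, one fluorescent and the other quencher-labelled. The replicative helicases were prepared as described earlier.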

[4] = test system: Staphylococcus aureus; assay: Antibacterial activity against Staphylococcus aureus ATCC 25923 by broth microdilution method; assay type: functional
[5] = test system: Staphylococcus aureus; assay: Antibacterial activity against Staphylococcus aureus ATCC 25923 by broth microdilution method in presence of reserpine; assay type: functional
[6] = target: T1, Replicative DNA helicase (Bacillus anthracis, UniProt A0A6L8Q2B7); assay: Inhibition of Bacillus anthracis Sterne 34F2 replicative DNA helicase-mediated ATP-dependent dissociation of Hel-5'FAM:Hel-3'BHQ by FRET assay; parameters: species or system Bacillus anthracis str. Sterne; method in brief: as §2
T1 sequence (A0A6L8Q2B7 whole entry): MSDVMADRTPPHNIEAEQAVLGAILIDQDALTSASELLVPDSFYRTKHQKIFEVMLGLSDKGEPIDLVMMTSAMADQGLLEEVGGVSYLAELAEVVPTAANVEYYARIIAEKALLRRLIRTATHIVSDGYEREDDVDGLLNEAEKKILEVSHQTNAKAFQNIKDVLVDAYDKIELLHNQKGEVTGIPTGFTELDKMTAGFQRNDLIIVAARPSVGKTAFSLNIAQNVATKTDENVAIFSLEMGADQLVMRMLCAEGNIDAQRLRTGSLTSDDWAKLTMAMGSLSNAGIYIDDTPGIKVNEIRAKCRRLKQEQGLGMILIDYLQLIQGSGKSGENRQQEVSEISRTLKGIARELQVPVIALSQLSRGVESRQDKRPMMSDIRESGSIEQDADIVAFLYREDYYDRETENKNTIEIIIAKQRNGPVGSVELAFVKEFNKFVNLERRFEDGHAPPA

[7] = Selectivity index, ratio of CC50 for human HeLa cells to MIC for Staphylococcus aureus ATCC 25923; assay type: functional; method in brief: as §1
[8] = test system: Bacillus anthracis; assay: Antibacterial activity against Bacillus anthracis by broth microdilution method; assay type: functional
[9] = test system: Bacillus licheniformis; assay: Antibacterial activity against Bacillus licheniformis ATCC 14580; assay type: functional
[10] = test system: Enterococcus faecalis; assay: Antibacterial activity against vancomycin-resistant Enterococcus faecalis 51299; assay type: functional
[11] = test system: Staphylococcus aureus; assay: Antibacterial activity against methicillin-resistant Staphylococcus aureus 1234558336; assay type: functional
[12] = test system: Staphylococcus aureus; assay: Antibacterial activity against methicillin-resistant Staphylococcus aureus 1234544081; assay type: functional
[13] = test system: Staphylococcus aureus; assay: Antibacterial activity against methicillin-resistant Staphylococcus aureus 1234547263; assay type: functional
[14] = test system: Enterococcus faecalis; assay: Antibacterial activity against vancomycin-resistant Enterococcus faecalis 700802; assay type: functional
[15] = test system: Staphylococcus aureus; assay: Antibacterial activity against Staphylococcus aureus ATCC 25923; assay type: functional
[16] = test system: Bacillus subtilis; assay: Antibacterial activity against Bacillus subtilis BD54; assay type: functional
[17] = test system: Enterococcus faecalis; assay: Antibacterial activity against vancomycin-resistant Enterococcus faecalis ATCC 51575; assay type: functional
[18] = test system: Enterococcus faecium; assay: Antibacterial activity against Enterococcus faecium ATCC 19434; assay type: functional
[19] = test system: Enterococcus faecalis; assay: Antibacterial activity against vancomycin-resistant Enterococcus faecalis F118; assay type: functional
[20] = test system: Staphylococcus aureus; assay: Antibacterial activity against methicillin-resistant Staphylococcus aureus 1234522733; assay type: functional
[21] = test system: Staphylococcus aureus; assay: Antibacterial activity against methicillin-resistant Staphylococcus aureus 1094; assay type: functional
[22] = test system: Staphylococcus aureus; assay: Antibacterial activity against methicillin-resistant Staphylococcus aureus 1234549404; assay type: functional
[23] = test system: Staphylococcus aureus; assay: Antibacterial activity against methicillin-resistant Staphylococcus aureus 1234543349; assay type: functional
[24] = test system: Bacillus anthracis; assay: Antibacterial activity against Bacillus anthracis Sterne; assay type: functional
[25] = test system: Bacillus thuringiensis; assay: Antibacterial activity against Bacillus thuringiensis ATCC 10792; assay type: functional
[26] = test system: Enterococcus faecium; assay: Antibacterial activity against vancomycin-resistant Enterococcus faecium B42762; assay type: functional
[27] = test system: Enterococcus faecium; assay: Antibacterial activity against vancomycin-resistant Enterococcus faecium 1644; assay type: functional
[28] = test system: Enterococcus faecalis; assay: Antibacterial activity against Enterococcus faecalis ATCC 29212; assay type: functional
[29] = test system: Staphylococcus aureus; assay: Inhibition of Staphylococcus aureus ATCC 25923 single-strand DNA stimulated ATPase activity of replicative DnaB helicase at 50 uM by FRET assay
[30] = Inhibition of Staphylococcus aureus ATCC 25923 replicative DnaB helicase using 3.3 to 90 nM Hel-5'FAM:Hel-3'BHQ as substrate assessed as DNA duplex strand-unwinding by FRET assay
Method in brief: (§3)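 S. aureus helicase FRET unwinding assay run with varied DNA duplex or ATP concentrations, in triplicate. RFU/min slopes were normalized to the uninhibited control, and IC50 came from four-parameter nonlinear fits.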

[31] = Inhibition of Staphylococcus aureus ATCC 25923 replicative DnaB helicase using 0.1875 to 3 mM ATP as substrate assessed as DNA duplex strand-unwinding by FRET assay; method in brief: as §3
[32] = test system: Staphylococcus aureus; assay: Antibacterial activity against Staphylococcus aureus ATCC 25923 assessed as re-growth at MIC after 24 hrs; assay type: functional, organism-based
Method in brief: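 At set times up to 24 h, aliquots were diluted and spread on inhibitor-free LB agar to count viable CFU.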

[33] = Selectivity index, ratio of CC50 for human HeLa cells to MIC for Staphylococcus aureus ATCC 25923 in presence of reserpine; assay type: functional
[34] = test system: Staphylococcus aureus; assay: Ratio of MIC for Staphylococcus aureus ATCC 25923 in presence of reserpine to MIC for Staphylococcus aureus ATCC 25923 in absence of reserpine; assay type: functional

Cc1c(OCc2ccc(-c3ccccc3)cc2)ccc2cc(CCC(=O)O)c(=O)oc12
CC50 [1]: > 100 µM
Selectivity Index [2]: >40
IC50 [3]: 14 µM
MIC [4]: > 100 µM
MIC [5]: > 100 µM
IC50 [6]: 21 µM
Selectivity Index [7]: 2.5

Cc1c(CCCC(=O)O)c(=O)oc2c(C)c(OCc3ccc(-c4ccccc4)cc3)ccc12
CC50 [1]: 31 µM
MIC [8]: 1.25 µM (≈ 0.553 µg/mL)
Selectivity Index [2]: 25
IC50 [3]: 2.2 µM
MIC [4]: > 100 µM
MIC [5]: > 100 µM
IC50 [6]: 2 µM
Selectivity Index [7]: <0.8

Cc1c(CCC(=O)O)c(=O)oc2c(C)c(OCc3ccc4ccccc4c3)ccc12
CC50 [1]: 38 µM
MIC [8]: 5 µM (≈ 2.01 µg/mL)
Selectivity Index [2]: 7.6
IC50 [3]: 8 µM
MIC [4]: > 100 µM
MIC [5]: > 100 µM
IC50 [6]: 9 µM
Selectivity Index [7]: <1

Cc1c(CCC(=O)O)c(=O)oc2c(C)c(OCc3c4ccccc4cc4ccccc34)ccc12
CC50 [1]: 8.3 µM
MIC [8]: 2.5 µM (≈ 1.13 µg/mL)
Selectivity Index [2]: 3.3
IC50 [3]: 8.3 µM
MIC [4]: 20 µM (≈ 9.05 µg/mL)
MIC [5]: 50 µM
IC50 [6]: 7.2 µM
Selectivity Index [7]: 0.4

Cc1c(CC(=O)O)c(=O)oc2c(C)c(OCc3ccc(-c4ccccc4)cc3)ccc12
CC50 [1]: 115 µM
MIC [8]: 2.5 µM (≈ 1.04 µg/mL)
Selectivity Index [2]: 46
IC50 [3]: 8.6 µM
MIC [4]: 8.2 µM (≈ 3.4 µg/mL)
MIC [5]: 12.5 µM
IC50 [6]: 9 µM
Selectivity Index [7]: 14

Cc1c(CCC(=O)O)c(=O)oc2c(C)c(OCc3ccc(-c4ccc(Cl)c(Cl)c4)cc3)ccc12
CC50 [1]: 19.2 µM
MIC [8]: 3 µM (≈ 1.49 µg/mL)
Selectivity Index [2]: 6.4
IC50 [3]: 2.4 µM
MIC [4]: 3 µM (≈ 1.49 µg/mL)
MIC [5]: 6.3 µM
IC50 [6]: 3 µM
Selectivity Index [7]: 6.4

CCc1c(OCc2ccc(-c3ccccc3)cc2)ccc2c(C)c(CCCC(=O)O)c(=O)oc12
CC50 [1]: 15.4 µM
MIC [8]: 2.5 µM (≈ 1.14 µg/mL)
Selectivity Index [2]: 6.2
IC50 [3]: 1.8 µM
MIC [4]: > 100 µM
MIC [5]: > 100 µM
IC50 [6]: 5 µM
Selectivity Index [7]: 3.1

Cc1c(CCC(=O)O)c(=O)oc2c(C)c(OCc3ccc(-c4ccc(Cl)cc4)cc3)ccc12
MIC [9]: 0.098 µg/mL (≈ 0.212 µM)
MIC [10]: 4.2 µg/mL (≈ 9.07 µM)
MIC [11]: 1.04 µg/mL (≈ 2.25 µM)
CC50 [1]: 25 µM
MIC [12]: 0.65 µg/mL (≈ 1.4 µM)
MIC [8]: 0.625 µM (≈ 0.289 µg/mL)
MIC [13]: 0.65 µg/mL (≈ 1.4 µM)
MIC [14]: 16.7 µg/mL (≈ 36.1 µM)
MIC [15]: 0.78 µg/mL (≈ 1.68 µM)
MIC [16]: 3.1 µg/mL (≈ 6.7 µM)
IC50 [3]: 1 µM
MIC [17]: 25 µg/mL (≈ 54 µM)
MIC [18]: 12.5 µg/mL (≈ 27 µM)
MIC [19]: 3.6 µg/mL (≈ 7.78 µM)
MIC [4]: 1.25 µM (≈ 0.579 µg/mL)
MIC [20]: 0.78 µg/mL (≈ 1.68 µM)
MIC [21]: 2.1 µg/mL (≈ 4.54 µM)
MIC [22]: 0.52 µg/mL (≈ 1.12 µM)
IC50 [6]: 1.5 µM
MIC [23]: 1.56 µg/mL (≈ 3.37 µM)
MIC [24]: 0.17 µg/mL (≈ 0.367 µM)
MIC [25]: 0.52 µg/mL (≈ 1.12 µM)
MIC [26]: 9.4 µg/mL (≈ 20.3 µM)
MIC [27]: 10.4 µg/mL (≈ 22.5 µM)
MIC [28]: 6.3 µg/mL (≈ 13.6 µM)
inhibition [29]: 8%

Cc1c(CCC(=O)O)c(=O)oc2c(C)c(OCc3ccc(-c4ccccc4)cc3)ccc12
MIC [9]: 0.39 µg/mL (≈ 0.91 µM)
MIC [10]: 18.8 µg/mL (≈ 43.9 µM)
MIC [11]: 3.1 µg/mL (≈ 7.23 µM)
IC50 [30]: 1.8 µM
CC50 [1]: 82 µM
MIC [12]: 1.56 µg/mL (≈ 3.64 µM)
MIC [8]: 1.25 µM (≈ 0.536 µg/mL)
MIC [13]: 2.1 µg/mL (≈ 4.9 µM)
MIC [14]: > 25 µg/mL
MIC [15]: 1.56 µg/mL (≈ 3.64 µM)
IC50 [3]: 2 µM
MIC [17]: > 25 µg/mL
MIC [18]: 2.6 µg/mL (≈ 6.07 µM)
MIC [19]: 16.7 µg/mL (≈ 39 µM)
MIC [4]: 2.5 µM (≈ 1.07 µg/mL)
MIC [20]: 2.6 µg/mL (≈ 6.07 µM)
MIC [21]: 12.5 µg/mL (≈ 29.2 µM)
IC50 [31]: 1.5 µM
MIC [22]: 1.56 µg/mL (≈ 3.64 µM)
IC50 [6]: 3 µM
MIC [23]: 4.2 µg/mL (≈ 9.8 µM)
MIC [24]: 0.52 µg/mL (≈ 1.21 µM)
MIC [25]: 0.65 µg/mL (≈ 1.52 µM)
MIC [26]: 14.6 µg/mL (≈ 34.1 µM)
MIC [27]: 2.1 µg/mL (≈ 4.9 µM)
MIC [28]: 5.2 µg/mL (≈ 12.1 µM)
inhibition [29]: 6%
Activity [32]: Active

Cc1c(CCC(=O)O)c(=O)oc2c(C)c(OCc3ccc(-c4ccc(C(F)(F)F)cc4)cc3)ccc12
CC50 [1]: 20.3 µM
MIC [8]: < 0.8 µM
Selectivity Index [2]: >25.4
IC50 [3]: 3.3 µM
MIC [4]: 50 µM (≈ 24.8 µg/mL)
MIC [5]: 6.3 µM
IC50 [6]: 6.1 µM
Selectivity Index [33]: 3.2
Ratio [34]: 8

Reference: ChEMBL document CHEMBL2177067 (J Med Chem, 2012)
